Sampled rows, rich in hits. Any-hit rate of the full collection: about 5.4%.
HePTP inhibitor: blocks human HePTP tyrosine phosphatase; actives 0.64% (n = 110,000); recombinant HePTP phosphatase activity, OD absorbance; inhibition, % at 20 µM; in the data active = inhibition above about 50%;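 note: plate controls were vehicle for no effect and reference inhibitor for full effect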
Target sequence (P35236 whole entry, looked up): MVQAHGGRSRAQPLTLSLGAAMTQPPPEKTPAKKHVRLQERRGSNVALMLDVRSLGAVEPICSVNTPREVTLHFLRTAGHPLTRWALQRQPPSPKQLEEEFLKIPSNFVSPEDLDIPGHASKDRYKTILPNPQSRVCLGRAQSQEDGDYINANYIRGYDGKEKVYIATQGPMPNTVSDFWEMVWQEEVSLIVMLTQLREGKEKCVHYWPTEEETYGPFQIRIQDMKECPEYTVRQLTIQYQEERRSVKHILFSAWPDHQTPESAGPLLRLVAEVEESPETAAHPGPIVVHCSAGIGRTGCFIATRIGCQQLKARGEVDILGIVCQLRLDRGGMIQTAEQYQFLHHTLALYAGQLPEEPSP
Ecoli WT expand: growth inhibitors of E. coli BW25113 wild type | actives 0.15% (n = 98,000) | growth inhibition, % at 100 µM | OD600 absorbance;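 active = growth inhibition above about 50% at one test dose, limit read from the data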;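 note: growth measured after 20 h incubation at 37 °C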
PostGolgi yeast: growth inhibition of a yeast mutant, post-Golgi transport screen; actives 0.9% (n = 98,000); AID 739; inhibition, % at 10 µM; post-Golgi transport phenotypic cell assay;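 note: yeast cells grown in 1536-well plates; yeast grown about 18 h at 30C before absorbance read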
Ecoli tolC: E. coli tolC mutant growth inhibition | E. coli BW25113 tolC mutant growth, OD615 | growth inhibition, % at 10 µM (by protocol) | actives 2.2% (n = 65,000);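 active = growth inhibition at or above a cutoff equal to the mean over every tested compound plus 3 SD, cut at about 60% in these data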;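 note: growth measured after 20 h incubation at 37 °C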
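Test system: tolC-deleted E. coli BW25113; medium: LB with kanamycin 50 µg/mL; compound: single-point testing at 10 µM; incubation: 20 h compound exposure of bacteria at 37 °C; signal: OD at 615 nm; evaluation: growth inhibition in percent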
PostGolgi ctrl: yeast control strain growth, post-Golgi counter-screen. actives 5% (n = 98,000). efflux-deficient yeast background strain, growth absorbance A615, 16 h. inhibition, % at 10 µM
PLAP activator: human PLAP activation; P05187; purified PLAP enzyme, luminescent substrate read-out; active compounds read high; activation fold at 20 µM; actives 1.2% (n = 96,000); AID 696; in the data active = activation fold above about 2
* marks the source's active call; other numbers are inactive results; / = not tested or not shown. Cut-off read from the data, not from the text of the source, unless noted: active = inhibition above about 30%; inactive = the rest.

SMILES	HePTP inhibitor	Ecoli WT expand	PostGolgi yeast	Ecoli tolC	PostGolgi ctrl	PLAP activator
CCC(=O)N1CCc2cc(S(=O)(=O)NC(Cc3ccccc3)C(=O)NC3CCCCC3C)ccc21 (stereo not drawn)	/	-3	20	/	8	2.3*
O=S(=O)(c1ccc(Cl)cc1)c1snnc1-c1ccccc1	/	2	6	/	34*	0.6
O=C(Nc1ccc(Br)cc1Cl)Nn1cnnc1	7	7	3	-8	34*	1
Cn1c(SCC(=O)Nc2ccc3nc(SCC(=O)N4CCCC4)sc3c2)nnc1-c1ccc(N)cc1	/	-2	2	/	0	1.8
O=C1NC(=Nc2ccc(F)cc2)S/C1=C/c1ccccc1F	1	/	/	/	/	/
C=CCNC(=O)c1onc(CSc2ccc(F)cc2)c1C(=O)O	/	-11	0	/	-2	1
CCOC(=O)Cc1csc(NC(=O)c2cc3c(s2)CCCC3)n1	/	-5	-16	/	9	0.9
Fc1ccc(Cn2cc(/C=N/n3cnnc3)c3ccccc32)cc1	-4	/	/	/	/	/
COc1ccc(N2C(=O)CSC23CCCCC3)cc1	3	-7	-6	10	1	/
Fc1ccccc1N1CCN(C(c2ccccn2)c2nnnn2C2CCCCC2)CC1 (stereo not drawn)	4	1	5	26	40*	1.7
COC(=O)c1cc(C(=O)NCC2CCCO2)cc([N+](=O)[O-])c1 (stereo not drawn)	-8	/	/	/	/	/
O=C(NCc1ccco1)C(c1cccs1)N(C(=O)C1COc2ccccc2O1)c1cccc(O)c1 (stereo not drawn)	5	-8	-7	76*	19	1.3
CCOC(=O)Cc1csc(NS(=O)(=O)c2ccc3ccccc3c2)n1	3	/	/	/	/	/
CCOC(=O)C1CCCCN1Cc1ccc(C(F)(F)F)cc1 (stereo not drawn)	/	-5	5	/	13	1.5
Cc1sc2nc(C3CC3)nc(SCC(=O)N3CCc4ccccc4C3)c2c1C	/	-5	14	/	37*	1.5
Cc1nn(-c2ccc(Cl)c(Cl)c2)c(=O)c2ccccc12	/	2	-1	/	49*	1.1
Cc1cc2nncn2c2ccccc12	/	12	2	/	0	1.3
O=C(CSc1nnc(-c2cc3ccccc3cc2O)n1Cc1ccco1)c1ccc(F)cc1	-4	-18	-3	48	80*	1.7
COc1ccc(N2CCN(C(c3ccccc3)c3nnnn3Cc3ccc(F)cc3)CC2)cc1 (stereo not drawn)	5	-13	-2	18	34*	1.6
Cc1cccc(OCC(=O)Nc2cccc(C(F)(F)F)c2)c1	6	/	/	/	/	/
O=C(NCCN=C1NS(=O)(=O)c2ccccc21)c1ccc2nccnc2c1	8	2	-10	-14	2	1.2
Cc1ccc(C(C(=O)NC2CCCCC2)N(Cc2ccco2)C(=O)C2COc3ccccc3O2)o1 (stereo not drawn)	/	-4	5	/	16	1.2
Cc1cc(C(F)(F)F)nn1CC(=O)NNC(=S)NCC(C)C	/	7	9	/	-3	2.6*
O=C(Cc1ccc(Cl)cc1)N1CCN(c2ccccn2)CC1	5	/	/	/	/	/
O=C(NCCCN1CCOCC1)c1ccc(Cl)cc1	-2	/	/	/	/	/
SMILES	HePTP inhibitor	Ecoli WT expand	PostGolgi yeast	Ecoli tolC	PostGolgi ctrl	PLAP activator
COc1ccc2[nH]c(=O)c(CN(CCCN(C)C)C(=O)Nc3ccccc3)cc2c1	5	5	5	-15	2	1.6
Cc1ccccc1NC(=S)NNC(=O)c1ccoc1C	/	4	3	/	7	2.1*
CCc1cc(/C(Cc2ccc3ccccc3n2)=N\O)c(O)cc1O	/	17	-4	97*	13	1.1
CC(C)(C)c1ccc(C(=O)NNC(=O)Cc2cccc3ccccc23)cc1	/	8	-1	/	40*	1.1
O=C(CCSc1ccc(Cl)cc1)NC12CC3CC(CC(C3)C1)C2	/	-16	9	/	43*	0.7
CCOC(=O)C1CCN(C(=O)Cc2ccccc2OC)CC1	-1	/	/	/	/	/
Clc1ccc(Oc2nnnn2-c2ccccc2)cc1	/	1	-3	/	11	1.1
O=C(Nc1cccc(C(F)(F)F)c1)N(Cc1ccc(Cl)cc1)CC(O)C(F)(F)F (stereo not drawn)	/	11	-10	/	51*	0.8
Clc1cccc(N2CCN(Cc3nc(-c4ccccc4)no3)CC2)c1	7	1	-5	20	35*	1
O=C(Cn1nc(Cl)nc1Cl)c1ccc2c(c1)OCCO2	2	61*	-4	-16	7	0.8
O=C(NCCCN1CCCC1=O)c1cc(=O)c2ccccc2o1	1	5	-5	-9	15	1.3
CC(=O)N1c2ccc(NC(=O)C(F)(F)F)cc2C(C)(c2ccccc2)CC1(C)C (stereo not drawn)	6	/	/	/	/	/
COc1ccc2nc(N3CCC(O)CC3)c(C#N)cc2c1	-3	3	-2	11	11	1.8
Cc1cc(=O)oc2ccc(OCc3ccccc3)cc12	2	/	/	/	/	/
Cc1ccc(C(=O)CSc2ncn[nH]2)cc1	-1	-7	1	4	-9	2.3*
Brc1ccc(C2C3=C(Nc4ncnn42)c2ccccc2OC3c2ccncc2)cc1 (stereo not drawn)	/	5	-3	/	40*	1.7
COc1cccc(-c2nc(NC(C)C)c3ccccc3n2)c1O	8	-13	-5	24	75*	1
CC(C)COC(=O)c1ccc2c(c1O)C(=O)c1ccccc1C2=O	/	-4	104*	/	23	1
Cc1ccc(C)n1-c1cc(C(=O)O)ccc1Cl	103*	/	/	/	/	/
CC(C)c1nnc(NC(=O)C2CCN(c3nc4ccccc4s3)CC2)s1	10	-6	5	-11	34*	1.1
CCOc1ccc(N(CC(=O)Nc2ccccc2C(F)(F)F)S(C)(=O)=O)cc1	11	/	/	/	/	/
O=C(NC1CC1)c1cc(-c2ccccn2)nc2ccccc12	/	2	1	/	34*	0.9
O=C(Nc1ccc(Br)cc1)c1ccccc1F	-10	/	/	/	/	/
CC(=O)c1ccc2c(c1)c1ccccc1n2C	3	/	/	/	/	/
Cc1cc(NS(=O)(=O)c2ccc(NC(=O)C(C)C)cc2)nc(C)n1	5	/	/	/	/	/
Cc1ccc(NS(=O)(=O)c2cc(C(=O)NCCSc3ccc(C)cc3)ccc2C)cc1	/	-14	-9	/	36*	1.2
COC(=O)C1=C(N)Oc2cc(C)n(Cc3ccco3)c(=O)c2C1c1cccc(Cl)c1 (stereo not drawn)	-5	-17	-3	68*	25	1
N#Cc1c(-c2ccc(O)cc2)c(C#N)c2nc3ccccc3n2c1N	-3	/	/	/	/	/

Screening data: PubChem BioAssay, several laboratories
